≈ marks a conversion by molar mass, not a printed value. One block for each compound: values may come before it.
Tests used:
[1] = test system: CHO; assay: Inhibition of SFLLR-NH2-induced calcium release in CHO cells at 10 uM treated prior to SFLLR-NH2 challenge […] by FLIPR assay; format: functional; conditions: Cricetulus griseus
Method in brief: (§1)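 FLIPR fluorescence assay in CHO cells. Calcium release is evoked by 1 μM SFLLR-NH₂, the PAR1-selective agonist peptide. Compound effect is given as % inhibition at 10 μM or, for competitive antagonists, as a calculated pA₂.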

[2] = test system: CHO; assay: Inhibition of SFLLR-NH2-induced calcium release in CHO cells treated prior to SFLLR-NH2 challenge […] by FLIPR assay; format: functional, cell-based; conditions: Cricetulus griseus, read-out: pA2 (converted); method in brief: as §1
[3] = test system: Rattus norvegicus; assay: Increase in occlusion time of arteriovenous shunt in Crl: OFA Sprague-Dawley rat at 1.25 mg/kg, iv; format: functional
Method in brief: (§2)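 Anesthetized rats; extracorporeal shunt from left carotid artery to right jugular vein, silk thread in the central portion as thrombogenic substrate. A thermal microprobe on the central shunt section gives time to occlusion, seen as a sharp temperature drop. Compound given iv at 1.25 mg/kg or orally at 40 mg/kg. Result expressed as % increase in occlusion time.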

[4] = test system: Platelet; assay: Inhibition of SFLLR-induced human platelet aggregation; format: functional
[5] = test system: Rattus norvegicus; assay: Increase in occlusion time of arteriovenous shunt in Crl; OFA Sprague-Dawley rat at 40 mg/kg, po; format: functional; method in brief: as §2
[6] = Selectivity for PAR1 to PAR2
[7] = Solubility in water; format: physicochemical
Method in brief: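 Aqueous solubility was determined on the hydrochloride salt and expressed in mg/mL.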

[8] = molecular target: Proteinase-activated receptor 2 (Homo sapiens) (UniProt P55085); assay: Antagonist activity at PAR2 expressed in Cos7 cells assessed as SLIGRl-mediated SRE-luciferase activity; format: functional, cell-based; conditions: COS-7
Sequence of Proteinase-activated receptor 2 (Homo sapiens) (P55085 whole entry): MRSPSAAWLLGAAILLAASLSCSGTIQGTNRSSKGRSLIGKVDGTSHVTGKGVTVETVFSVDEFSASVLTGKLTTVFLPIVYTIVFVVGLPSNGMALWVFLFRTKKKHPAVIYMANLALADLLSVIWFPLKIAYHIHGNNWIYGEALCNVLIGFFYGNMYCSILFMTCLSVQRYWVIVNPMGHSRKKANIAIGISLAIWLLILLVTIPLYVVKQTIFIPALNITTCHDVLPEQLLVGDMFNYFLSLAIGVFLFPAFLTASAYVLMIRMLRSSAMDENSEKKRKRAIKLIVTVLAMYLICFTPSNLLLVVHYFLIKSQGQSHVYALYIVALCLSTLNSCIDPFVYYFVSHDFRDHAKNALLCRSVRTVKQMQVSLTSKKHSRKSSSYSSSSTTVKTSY

[9] = molecular target: T1, Proteinase-activated receptor 4 (Homo sapiens) (UniProt Q96RI0); assay: Antagonist activity at PAR4 expressed in Cos7 cells assessed as AYPGKF-mediated SRE-luciferase activity; format: functional, cell-based; conditions: COS-7
T1 sequence (whole entry): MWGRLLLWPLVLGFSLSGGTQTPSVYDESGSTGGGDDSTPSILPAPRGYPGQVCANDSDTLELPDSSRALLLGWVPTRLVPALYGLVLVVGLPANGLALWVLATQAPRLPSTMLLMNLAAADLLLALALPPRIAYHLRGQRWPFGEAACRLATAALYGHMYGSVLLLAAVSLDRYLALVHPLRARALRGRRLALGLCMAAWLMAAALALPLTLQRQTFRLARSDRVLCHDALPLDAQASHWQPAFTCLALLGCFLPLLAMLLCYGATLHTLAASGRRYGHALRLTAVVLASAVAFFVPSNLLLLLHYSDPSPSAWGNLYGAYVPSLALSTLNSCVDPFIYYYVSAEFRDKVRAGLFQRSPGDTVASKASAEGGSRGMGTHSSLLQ

[10] = Selectivity for PAR1 to PAR4
[11] = Oral bioavailability in rat; format: ADME, organism-based; conditions: in vivo
Method in brief: (§3)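 Rat pharmacokinetic parameters were determined on the hydrochloride salt of each compound.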

[12] = molecular target: T2, Proteinase-activated receptor 1 (Homo sapiens) (UniProt P25116); assay: Antagonist activity at PAR1 expressed in Cos7 cells assessed as SFLLR-mediated SRE-luciferase activity; format: functional, cell-based; conditions: COS-7
T2 sequence (whole entry): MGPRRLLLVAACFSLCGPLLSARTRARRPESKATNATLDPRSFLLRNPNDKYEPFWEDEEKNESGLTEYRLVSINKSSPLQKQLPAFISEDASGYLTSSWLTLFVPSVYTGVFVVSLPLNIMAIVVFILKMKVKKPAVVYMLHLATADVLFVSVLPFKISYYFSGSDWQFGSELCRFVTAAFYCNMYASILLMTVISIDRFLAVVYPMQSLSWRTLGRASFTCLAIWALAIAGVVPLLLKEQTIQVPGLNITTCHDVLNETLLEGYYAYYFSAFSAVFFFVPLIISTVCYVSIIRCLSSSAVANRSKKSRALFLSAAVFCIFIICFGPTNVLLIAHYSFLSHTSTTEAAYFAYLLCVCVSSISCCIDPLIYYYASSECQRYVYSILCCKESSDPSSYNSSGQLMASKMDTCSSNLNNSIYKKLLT

[13] = Half life in rat plasma at 1 mg/kg, iv and 5 mg/kg, po; format: ADME, organism-based
Method in brief: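 Plasma half-life was measured in male rats dosed iv at 1 mg/kg and po at 5 mg/kg. The value is the mean over three rats.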

[14] = Clearance in rat; format: ADME, organism-based; conditions: in vivo; method in brief: as §3

Structure (SMILES): O=C(/C=C/c1ccccc1[N+](=O)[O-])N1CCN(Cc2ccc(F)cc2)C(=O)C1
- inhibition at 10 µM [1]: 26.7%

Structure (SMILES): O=C(/C=C/c1ccccc1[N+](=O)[O-])N1CCN(CC2CCCCC2)CC1
- Kb [2]: 0.49 µM
- inhibition at 10 µM [1]: 91.5%
- Activity [3]: 29%
- pKb [4]: 5.31

Structure (SMILES): O=C(/C=C/c1ccccc1[N+](=O)[O-])N1CCC(NCc2ccc(F)cc2)CC1
- inhibition at 10 µM [1]: 0%

Structure (SMILES): O=C(/C=C/c1cccc(Cl)c1)N1CCN(Cc2ccc(F)cc2)CC1
- inhibition at 10 µM [1]: 0.7%

Structure (SMILES): Cc1cccc(CN2CCN(C(=O)/C=C/c3ccccc3[N+](=O)[O-])CC2)c1
- inhibition at 10 µM [1]: 72.4%

Structure (SMILES): O=C(/C=C/c1c(F)cccc1F)N1CCN(Cc2ccc(F)c(F)c2)CC1
- inhibition at 10 µM [1]: 73.1%

Structure (SMILES): O=C(/C=C/c1c(F)cccc1F)N1CCN(C(=O)C2CCCCCC2)CC1
- Activity [5]: 0%
- Kb [2]: 0.214 µM
- inhibition at 10 µM [1]: 98.9%
- Activity [3]: 14%

Structure (SMILES): N#Cc1ccccc1/C=C/C(=O)N1CCN(C(=O)C2CCCCCC2)CC1
- Kb [2]: 0.0871 µM
- inhibition at 10 µM [1]: 92.6%
- Activity [3]: 19%
- pKb [4]: 5.17

Structure (SMILES): O=C(/C=C/c1ccccc1[N+](=O)[O-])N1CCN(C(=O)C2CCCCCC2)CC1
- inhibition at 10 µM [1]: 99.9%

Structure (SMILES): O=C(/C=C/c1ccccc1[N+](=O)[O-])N1CCN(c2cccc(Cl)c2)CC1
- inhibition at 10 µM [1]: 97.1%

Structure (SMILES): O=C(/C=C/C=C/c1ccccc1[N+](=O)[O-])N1CCN(C2CCCC2)CC1
- Activity [5]: 7%
- Kb [2]: 0.0692 µM
- inhibition at 10 µM [1]: 91.7%
- Activity [3]: 44%
- pKb [4]: 5.5

Structure (SMILES): O=C(/C=C/C=C/c1ccccc1Cl)N1CCCN(Cc2ccc(F)cc2)CC1
- inhibition at 10 µM [1]: 37.8%

- Selectivity ratio [6]: 15
- solubility [7]: 2500 µg/mL (≈ 7.26 mM)
- pKb [8]: 4.39
- pKb [9]: 4.93
- Selectivity ratio [10]: 5
- bioavailability [11]: 42%
- pKb [12]: 5.6
- half-life [13]: 2.78 h
- clearance [14]: 6 mL/min/kg
Structure (SMILES): N#Cc1ccccc1/C=C/C=C/C(=O)N1CCN(c2ccccn2)CC1
- Activity [5]: 54%
- Kb [2]: 0.324 µM
- inhibition at 10 µM [1]: 98.7%
- Activity [3]: 58%
- pKb [4]: 5.3

Structure (SMILES): O=C(/C=C/c1ccccc1[N+](=O)[O-])N1CCN(C(=O)NC2CCCCC2)CC1
- inhibition at 10 µM [1]: 39.2%

Structure (SMILES): Cc1ccc(CN2CCN(C(=O)/C=C/c3c(F)cccc3F)CC2)cc1C
- inhibition at 10 µM [1]: 65.3%

Structure (SMILES): O=C(CCc1ccccc1[N+](=O)[O-])N1CCN(Cc2ccc(F)cc2)CC1
- inhibition at 10 µM [1]: 45.3%

Structure (SMILES): O=C(/C=C/c1ccccc1[N+](=O)[O-])N1CCN(S(=O)(=O)c2ccccc2F)CC1
- inhibition at 10 µM [1]: 0%

Structure (SMILES): Cc1cccc(CN2CCN(C(=O)/C=C/c3c(F)cccc3F)CC2)c1
- inhibition at 10 µM [1]: 86.2%

Structure (SMILES): N#Cc1ccccc1/C=C/C(=O)N1CCN(Cc2ccc(F)cc2)CC1
- inhibition at 10 µM [1]: 85.4%

Structure (SMILES): O=C(C#Cc1ccccc1[N+](=O)[O-])N1CCN(Cc2ccc(F)cc2)CC1
- inhibition at 10 µM [1]: 28.6%

Structure (SMILES): O=C(/C=C/c1ccccc1[N+](=O)[O-])N1CCN(Cc2ccncc2)CC1
- inhibition at 10 µM [1]: 0%

Structure (SMILES): O=C(/C=C/c1ccccc1Cl)C1CCN(Cc2ccc(F)cc2)CC1
- inhibition at 10 µM [1]: 15.8%

Structure (SMILES): N#Cc1ccc(N2CCN(C(=O)/C=C/c3ccccc3[N+](=O)[O-])CC2)cc1
- inhibition at 10 µM [1]: 18.8%

Structure (SMILES): Nc1ccccc1/C=C/C(=O)N1CCN(Cc2ccc(F)cc2)CC1
- inhibition at 10 µM [1]: 7.4%

Structure (SMILES): O=C(/C=C/C=C/c1ccccc1[N+](=O)[O-])N1CCN(Cc2ccc(F)cc2)CC1
- inhibition at 10 µM [1]: 59.4%

Structure (SMILES): O=C(/C=C/C=C/c1ccccc1[N+](=O)[O-])N1CCN(c2ccccc2)CC1
- Kb [2]: 0.0589 µM
- inhibition at 10 µM [1]: 100%
- Activity [3]: 3%
- pKb [4]: 5.65

Structure (SMILES): O=C(/C=C/c1ccccc1Br)N1CCN(Cc2ccc(F)cc2)CC1
- inhibition at 10 µM [1]: 93.1%

Structure (SMILES): O=C(/C=C/c1ccccc1[N+](=O)[O-])N1CCN(Cc2ccc(F)cc2)CC1
- inhibition at 10 µM [1]: 88.6%

Structure (SMILES): O=C(/C=C/c1ccccc1Cl)N1CCN(Cc2ccc(F)cc2)CC1
- Selectivity ratio [6]: 15
- solubility [7]: 1700 µg/mL (≈ 4.74 mM)
- Activity [5]: 59%
- pKb [8]: 4.45
- Kb [2]: 0.214 µM
- pKb [9]: 4.91
- Selectivity ratio [10]: 5
- bioavailability [11]: 43%
- pKb [12]: 5.55
- half-life [13]: 2.17 h
- clearance [14]: 40 mL/min/kg
- inhibition at 10 µM [1]: 92.8%
- Activity [3]: 28%
- pKb [4]: 5.52

Structure (SMILES): O=C(/C=C/c1ccccc1[N+](=O)[O-])N1CCCN(Cc2ccc(F)cc2)CC1
- inhibition at 10 µM [1]: 38.2%

Structure (SMILES): CCOc1cc2c(cc1C(=O)NC)C(=N)N(CC(=O)c1cc(C(C)(C)C)c(O)c(C(C)(C)C)c1)C2
- Activity [5]: 43%
- Kb [2]: 0.141 µM
- Activity [3]: 27%
- pKb [4]: 8.18
